Measurements: ChEMBL document CHEMBL1124794, “Synthesis, chemistry, and antineoplastic activity of alpha-halopyridinium salts: potential pyridone prodrugs of acylated vinylogous carbinolamine tumor inhibitors” (J Med Chem, 1990)
Each block holds one compound with its values, some of them ahead of it.

What was measured:
[1] = Hydrolysis were done at 25 degree C in 0.05 M phosphate buffer (pH 7.4); assay type: ADME
How it was run: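 Model pyridinium salts were hydrolysed to pyridones at 25 °C in 0.05 M phosphate buffer, pH 7.4. Decay of the pyridinium UV absorption maximum was monitored over time, giving pseudo-first-order k_obs and half-life.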

[2] = Half life of the compound; assay type: ADME
P388 [3] = assay: In vivo activity against P388 Lymphocytic Leukemia in CD2F1 mice at the dose of 6.2 mg/kg, activity expressed as body weight difference; assay type: functional, Mus musculus
How it was run: (§1)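 CD2F1 mice were inoculated with ascitic fluid holding ca. 10^6 P388 cells. Drug was given daily from 24 h after inoculation, from solutions or suspensions made fresh each day, some as a saline suspension. TDS is survivors/initial animals on day 5. BWD is body weight on day 5 minus day 1. %T/C compares median survival of treated and control mice.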

P388 [4] = assay: In vivo activity against P388 Lymphocytic Leukemia in CD2F1 mice at the dose of 12.5 mg/kg, activity expressed as % T/C; assay type: functional, Mus musculus; how it was run: as §1
P388 [5] = assay: In vivo activity against P388 Lymphocytic Leukemia in CD2F1 mice at the dose of 6.2 mg/kg, activity expressed as TDS; 4/4; assay type: functional, Mus musculus; how it was run: as §1
P388 [6] = assay: In vivo activity against P388 Lymphocytic Leukemia in CD2F1 mice at the dose of 25 mg/kg, activity expressed as body weight difference; assay type: functional, Mus musculus; how it was run: as §1
P388 [7] = assay: In vivo activity against P388 Lymphocytic Leukemia in CD2F1 mice at the dose of 25 mg/kg, activity expressed as % T/C; assay type: functional, Mus musculus; how it was run: as §1
P388 [8] = assay: In vivo activity against P388 Lymphocytic Leukemia in CD2F1 mice at the dose of 6.2 mg/kg, activity expressed as % T/C; assay type: functional, Mus musculus; how it was run: as §1
P388 [9] = assay: In vivo activity against P388 Lymphocytic Leukemia in CD2F1 mice at the dose of 50 mg/kg, activity expressed as TDS; 0/4; assay type: functional, Mus musculus; how it was run: as §1
P388 [10] = assay: In vivo activity against P388 Lymphocytic Leukemia in CD2F1 mice at the dose of 12.5 mg/kg, activity expressed as body weight difference; assay type: functional, Mus musculus; how it was run: as §1
P388 [11] = assay: In vivo activity against P388 Lymphocytic Leukemia in CD2F1 mice at the dose of 25 mg/kg, activity expressed as TDS; 4/4; assay type: functional, Mus musculus; how it was run: as §1
P388 [12] = assay: In vivo activity against P388 Lymphocytic Leukemia in CD2F1 mice at the dose of 12.5 mg/kg, activity expressed as TDS; 4/4; assay type: functional, Mus musculus; how it was run: as §1
P388 [13] = assay: In vivo activity against P388 Lymphocytic Leukemia in CD2F1 mice at the dose of 50 mg/kg, activity expressed as TDS; 4/4; assay type: functional, Mus musculus; how it was run: as §1
P388 [14] = assay: In vivo activity against P388 Lymphocytic Leukemia in CD2F1 mice at the dose of 100 mg/kg, activity expressed as % T/C; assay type: functional, Mus musculus; how it was run: as §1
P388 [15] = assay: In vivo body weight difference was determined in P388 Lymphocytic Leukemia in CD2F1 mice at the dose of 50 mg/kg; assay type: functional, Mus musculus
P388 [16] = assay: In vivo body weight difference was determined in P388 Lymphocytic Leukemia in CD2F1 mice at the dose of 200 mg/kg; assay type: functional, Mus musculus
P388 [17] = assay: In vivo body weight difference was determined in P388 Lymphocytic Leukemia in CD2F1 mice at the dose of 25 mg/kg; assay type: functional, Mus musculus
P388 [18] = assay: In vivo activity against P388 Lymphocytic Leukemia in CD2F1 mice at the dose of 200 mg/kg, activity expressed as % T/C; assay type: functional, Mus musculus; how it was run: as §1
P388 [19] = assay: In vivo body weight difference was determined in P388 Lymphocytic Leukemia in CD2F1 mice at the dose of 100 mg/kg; assay type: functional, Mus musculus
P388 [20] = assay: In vivo activity against P388 Lymphocytic Leukemia in CD2F1 mice at the dose of 100 mg/kg, activity expressed as TDS; 4/4; assay type: functional, Mus musculus; how it was run: as §1
P388 [21] = assay: In vivo activity against P388 Lymphocytic Leukemia in CD2F1 mice at the dose of 50 mg/kg, activity expressed as % T/C; assay type: functional, Mus musculus; how it was run: as §1
P388 [22] = assay: In vivo activity against P388 Lymphocytic Leukemia in CD2F1 mice at the dose of 200 mg/kg, activity expressed as TDS; 4/4; assay type: functional, Mus musculus; how it was run: as §1

SMILES: CCOC(=O)c1cc(Cl)[n+](C)c(Cl)c1.CS(=O)(=O)[O-]
K obs [1]: 6.84 h⁻¹
half-life [2]: 2.1 h

SMILES: CC(C)NC(=O)OCc1c(COC(=O)NC(C)C)c(-c2ccc(Cl)[n+](C)c2)n2c1CCC2.[I-]
BWD (P388 [3]): -0.4 g
T/C (P388 [4]): 102%
TDS (P388 [5]): 4
BWD (P388 [6]): -1.1 g
T/C (P388 [7]): 109%
T/C (P388 [8]): 98%
TDS (P388 [9]): 0
BWD (P388 [10]): 0.1 g
TDS (P388 [11]): 4
TDS (P388 [12]): 4

SMILES: CC(C)NC(=O)OCc1c(COC(=O)NC(C)C)c(-c2cc(Br)c(Cl)[n+](C)c2)n2c1CCC2.[I-]
TDS (P388 [13]): 4
T/C (P388 [14]): 122%
BWD (P388 [15]): -0.4 g
BWD (P388 [16]): -0.7 g
BWD (P388 [17]): -0.6 g
T/C (P388 [18]): 105%
BWD (P388 [19]): -1 g
T/C (P388 [7]): 124%
TDS (P388 [20]): 4
T/C (P388 [21]): 118%
TDS (P388 [11]): 4
TDS (P388 [22]): 4

Results, then the compound that gave them:

K obs [1]: 0.012 h⁻¹
half-life [2]: 57.7 h
SMILES: CCOC(=O)c1cc[n+](C)c(Br)c1.O=S(=O)([O-])C(F)(F)F

K obs [1]: 0.055 h⁻¹
half-life [2]: 12.6 h
SMILES: Cc1cc(Cl)c(Cl)[n+](C)c1.O=S(=O)([O-])C(F)(F)F

K obs [1]: 0.0425 h⁻¹
half-life [2]: 269 h
SMILES: Cc1ccc(Cl)[n+](C)c1.O=S(=O)([O-])C(F)(F)F
